Measured values reported in ChEMBL document CHEMBL1671666, “Anti-human immunodeficiency virus activity, cross-resistance, cytotoxicity, and intracellular pharmacology of the 3'-azido-2',3'-dideoxypurine nucleosides” (Antimicrob Agents Chemother, 2009).

Experiments:
[1] = system: Human immunodeficiency virus 1; test: Antiviral activity against HIV1 harboring reverse transcriptase diserine insert between residues 69 and 70 infected in human HeLa P4/R5 cells assessed as inhibition of viral replication; assay type: functional, organism-based; details: Human immunodeficiency virus 1, HeLa
How it was run: (§1)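 Single-replication-cycle assay in P4/R5 cells: HeLa stably carrying a Tat-activated β-galactosidase gene under an HIV LTR promoter, grown in phenol red-free DMEM with 10% FBS and 0.5 μg/ml puromycin. Virus stocks were titred in P4/R5 cells by threefold endpoint dilution (Reed–Muench).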

[2] = Cytotoxicity against human PBMC after 2 to 4 days by MTT assay; assay type: cell-based
How it was run: (§2)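 Log-phase cells seeded at 5 × 10³ to 5 × 10⁴ cells/well with 10-fold serial compound dilutions. Incubated 2-4 days; viability read by MTT staining. CC50 from concentration-response curves by the median effect method. Mean of at least three independent experiments.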

[3] = Cytotoxicity against human MT2 cells after 2 to 4 days by MTT assay; assay type: cell-based; how it was run: as §2
[4] = Cytotoxicity against african green monkey Vero cells after 2 to 4 days by MTT assay; assay type: cell-based; details: chlorocebus sabaeus; how it was run: as §2
[5] = Cytotoxicity against human CEM cells after 2 to 4 days by MTT assay; assay type: cell-based; details: CEM cells (CCRF-CEM); how it was run: as §2
[6] = system: Human immunodeficiency virus 1; test: Antiviral activity against HIV1 infected in human HeLa P4/R5 cells assessed as inhibition of viral replication; assay type: functional, organism-based; details: Human immunodeficiency virus 1, HeLa
How it was run: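 Single-cycle assay in P4/R5 HeLa cells carrying an HIV LTR-driven, Tat-activated β-galactosidase gene. Cells kept in phenol red-free DMEM with 10% FBS and 0.5 μg/ml puromycin. Virus stock titred on these cells by threefold endpoint dilution (Reed-Muench). At least three independent experiments.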

[7] = system: Human immunodeficiency virus 1; test: Antiviral activity against HIV1 infected in human MT2 cells assessed as inhibition of viral replication; assay type: functional, organism-based; details: Human immunodeficiency virus 1, MT2
[8] = system: Human immunodeficiency virus 1; test: Antiviral activity against HIV1 harboring reverse transcriptase K65R mutant infected in human HeLa P4/R5 cells assessed as inhibition of viral replication; assay type: functional, organism-based; details: Human immunodeficiency virus 1, HeLa; how it was run: as §1
[9] = system: Human immunodeficiency virus 1; test: Antiviral activity against HIV1 harboring reverse transcriptase L74V mutant infected in human HeLa P4/R5 cells assessed as inhibition of viral replication; assay type: functional, organism-based; details: Human immunodeficiency virus 1, HeLa; how it was run: as §1
[10] = system: Human immunodeficiency virus 1; test: Antiviral activity against HIV1 harboring reverse transcriptase M184V mutant infected in human HeLa P4/R5 cells assessed as inhibition of viral replication; assay type: functional, organism-based; details: Human immunodeficiency virus 1, HeLa; how it was run: as §1
[11] = system: Human immunodeficiency virus 1; test: Antiviral activity against HIV1 harboring reverse transcriptase Q151M mutant infected in human HeLa P4/R5 cells assessed as inhibition of viral replication; assay type: functional, organism-based; details: Human immunodeficiency virus 1, HeLa; how it was run: as §1
[12] = system: Human immunodeficiency virus 1; test: Antiviral activity against HIV1 harboring reverse transcriptase M41L/L210W/T215Y mutant infected in human HeLa P4/R5 cells assessed as inhibition of viral replication; assay type: functional, organism-based; details: Human immunodeficiency virus 1, HeLa; how it was run: as §1
[13] = system: Human immunodeficiency virus 1; test: Antiviral activity against HIV1 harboring reverse transcriptase M41L/D67N/K70R/T215F/K219Q mutant infected in human HeLa P4/R5 cells assessed as inhibition of viral replication; assay type: functional, organism-based; details: Human immunodeficiency virus 1, HeLa; how it was run: as §1
[14] = system: Human immunodeficiency virus 1; test: Antiviral activity against HIV1 harboring reverse transcriptase D67N/K70R/T215F/K219Q mutant infected in human HeLa P4/R5 cells assessed as inhibition of viral replication; assay type: functional, organism-based; details: Human immunodeficiency virus 1, HeLa; how it was run: as §1
[15] = system: Human immunodeficiency virus 1; test: Antiviral activity against HIV1 harboring reverse transcriptase M41L/D67N/K70R/L210W/T215Y/K219Q mutant infected in human HeLa P4/R5 cells assessed as inhibition of viral replication; assay type: functional, organism-based; details: Human immunodeficiency virus 1, HeLa; how it was run: as §1
[16] = Cytotoxicity against human HeLa P4/R5 cells
[17] = system: Human immunodeficiency virus 1; test: Antiviral activity against HIV1 infected in human PBMC assessed as inhibition of viral replication; assay type: functional, organism-based
How it was run: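 PBMC from healthy seronegative donors, isolated on a Ficoll-Hypaque gradient and stimulated with PHA for 2-3 days before infection. At least three independent experiments.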

[18] = target: Human immunodeficiency virus type 1 reverse transcriptase (Human immunodeficiency virus 1) (UniProt Q72547); test: Selectivity, ratio of Kpol to Kd for TTP to Kpol to Kd for compound at HIV1 reverse transcriptase
How it was run: (§3)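 Pre-steady-state rapid quench with purified WT HIV-1 RT. Quenched with 0.5 M EDTA between 10 ms and 30 min. Products resolved on 7 M urea-16% polyacrylamide gels. Gives kpol and Kd; selectivity = (kpol/Kd)dNTP/(kpol/Kd)NRTI-TP. At least three independent experiments, mean ± SD.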

[19] = target: Human immunodeficiency virus type 1 reverse transcriptase (Human immunodeficiency virus 1) (UniProt Q72547); test: Activity at HIV1 reverse transcriptase measured after 30 mins; how it was run: as §3
[20] = target: Human immunodeficiency virus type 1 reverse transcriptase (Human immunodeficiency virus 1) (UniProt Q72547); test: Ratio of Kpol to Kd for HIV1 reverse transcriptase; how it was run: as §3
[21] = system: Human immunodeficiency virus 1; test: Ratio of IC50 for HIV1 harboring reverse transcriptase K65R mutant infected in human HeLa P4/R5 cells to wild type HIV1 infected in human HeLa P4/R5 cells; assay type: functional; how it was run: as §1
[22] = system: Human immunodeficiency virus 1; test: Ratio of IC50 for HIV1 harboring reverse transcriptase L74V mutant infected in human HeLa P4/R5 cells to wild type HIV1 infected in human HeLa P4/R5 cells; assay type: functional; how it was run: as §1
[23] = system: Human immunodeficiency virus 1; test: Ratio of IC50 for HIV1 harboring reverse transcriptase M184V mutant infected in human HeLa P4/R5 cells to wild type HIV1 infected in human HeLa P4/R5 cells; assay type: functional; how it was run: as §1
PBMC = test: Drug level in PHA-stimulated human PBMC measured per 10^6 cells at 10 uM after 12 hrs by LC-MS analysis; assay type: ADME, cell-based
How it was run: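 PHA-stimulated human PBMC (24-30 × 10⁶ cells) exposed to a range of nucleoside concentrations for 12 h at 37°C in 5% CO2. […] Triphosphate reported in pmol/10⁶ cells. At least three experiments, mean ± SD.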

[24] = target: Human immunodeficiency virus type 1 reverse transcriptase (Human immunodeficiency virus 1) (UniProt Q72547); test: Selectivity, ratio of Kpol to Kd for dCTP to Kpol to Kd for compound at HIV1 reverse transcriptase; how it was run: as §3
[25] = target: Human immunodeficiency virus type 1 reverse transcriptase (Human immunodeficiency virus 1, UniProt Q72547); test: Binding affinity to HIV1 reverse transcriptase; how it was run: as §3
mitochondrial DNA [26] = test: Mitochondrial toxicity in human HepG2 cells assessed as percent inhibition of mitochondrial DNA at 10 uM after 14 days by real-time PCR; assay type: cell-based
How it was run: (§4)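 Low-passage HepG2 cells seeded at 5,000 cells/well on collagen-coated plates and cultured 14 days with 10 or 100 μM NRTI. mtDNA and β-actin DNA quantified by real-time PCR in duplicate; mtDNA normalized to β-actin and expressed relative to untreated cells. At least two independent experiments; ranges given.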

mitochondrial DNA [27] = test: Mitochondrial toxicity in human HepG2 cells assessed as percent inhibition of mitochondrial DNA at 100 uM after 14 days by real-time PCR; assay type: cell-based; how it was run: as §4
HepG2 [28] = test: Mitochondrial toxicity in human HepG2 cells assessed as percent mitochondrial DNA production at 10 uM after 14 days by real-time PCR relative to control; assay type: cell-based; details: hepg2, 336 h; how it was run: as §4
HepG2 [29] = test: Mitochondrial toxicity in human HepG2 cells assessed as percent mitochondrial DNA production at 100 uM after 14 days by real-time PCR relative to control; assay type: cell-based; details: hepg2, 336 h; how it was run: as §4
HepG2 [30] = test: Mitochondrial toxicity in human HepG2 cells assessed as percent lactic acid production at 10 uM after 14 days by real-time PCR relative to beta-actin DNA; assay type: cell-based; details: hepg2, 336 h
How it was run: (§5)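 HepG2 cells cultured 14 days with 10 or 100 μM NRTI. Lactic acid quantified with a D-/L-lactic acid enzymatic test kit and expressed relative to β-actin DNA and to untreated control.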

HepG2 [31] = test: Mitochondrial toxicity in human HepG2 cells assessed as percent lactic acid production at 100 uM after 14 days by real-time PCR relative to beta-actin DNA; assay type: cell-based; details: hepg2, 336 h; how it was run: as §5
beta-actin DNA [32] = test: Mitochondrial toxicity in human HepG2 cells assessed as percent inhibition of beta-actin DNA at 10 uM after 14 days by real-time PCR; assay type: cell-based; how it was run: as §4
beta-actin DNA [33] = test: Mitochondrial toxicity in human HepG2 cells assessed as percent inhibition of beta-actin DNA at 100 uM after 14 days by real-time PCR; assay type: cell-based; how it was run: as §4
[34] = target: Human immunodeficiency virus type 1 reverse transcriptase (Human immunodeficiency virus 1) (UniProt Q72547); test: Selectivity, ratio of Kpol to Kd for dATP to Kpol to Kd for compound at HIV1 reverse transcriptase; how it was run: as §3

Cc1cn([C@H]2C[C@H](N=[N+]=[N-])[C@@H](CO)O2)c(=O)[nH]c1=O [ZIDOVUDINE]
IC50 [1]: 205 µM | CC50 [2]: > 100 µM | CC50 [3]: 150 µM | CC50 [4]: > 100 µM | CC50 [5]: 86.2 µM | IC50 [6]: 0.19 µM | IC50 [7]: 0.031 µM | IC50 [8]: 0.21 µM | IC50 [9]: 0.21 µM | IC50 [10]: 0.18 µM | IC50 [11]: 214 µM | IC50 [12]: 10.4 µM | IC50 [13]: 96.7 µM | IC50 [14]: 11.9 µM | IC50 [15]: 58.6 µM | CC50 [16]: > 270 µM

Nc1nc(=O)n([C@@H]2CS[C@H](CO)O2)cc1F [EMTRICITABINE]
IC50 [6]: 0.17 µM | IC50 [7]: 0.044 µM | IC50 [17]: 0.001 µM

Cc1cn([C@H]2C[C@H](N=[N+]=[N-])[C@@H](COP(=O)(O)OP(=O)(O)OP(=O)(O)O)O2)c(=O)[nH]c1=O
Selectivity ratio [18]: 1 | Activity [19]: 8.8 s⁻¹ | Ratio [20]: 4.4 µM⁻¹ s⁻¹

O=c1[nH]cnc2c1ncn2[C@H]1CC[C@@H](CO)O1 [DIDANOSINE]
IC50 [6]: 2.3 µM | IC50 [7]: 0.49 µM | IC50 [17]: 0.1 µM | IC50 [8]: 6.3 µM | IC50 [9]: 8.3 µM | IC50 [10]: 4.6 µM | Ratio IC50 [21]: 2.7 | Ratio IC50 [22]: 3.6 | Ratio IC50 [23]: 2

[N-]=[N+]=N[C@H]1C[C@H](n2cnc3c(=O)[nH]c(N)nc32)O[C@@H]1CO
Drug uptake (PBMC): 0.2 pmol

Nc1ccn([C@@H]2CS[C@H](COP(=O)(O)OP(=O)(O)OP(=O)(O)O)O2)c(=O)n1
Selectivity ratio [24]: 17.8 | Activity [19]: 0.023 s⁻¹ | Ratio [20]: 0.06 µM⁻¹ s⁻¹

CC(C)OC(=O)OCOP(=O)(CO[C@H](C)Cn1cnc2c(N)ncnc21)OCOC(=O)OC(C)C.O=C(O)/C=C/C(=O)O [TENOFOVIR DISOPROXIL FUMARATE]
IC50 [6]: 4.7 µM | IC50 [7]: 0.54 µM | IC50 [17]: 0.014 µM | IC50 [8]: 11.4 µM | Ratio IC50 [21]: 2.5

Nc1nc2c(ncn2[C@H]2C[C@H](O)[C@@H](COP(=O)(O)OP(=O)(O)OP(=O)(O)O)O2)c(=O)[nH]1 [DEOXYGUANOSINE TRIPHOSPHATE]
Activity [19]: 7.5 s⁻¹ | Kd [25]: 4.2 µM | Ratio [20]: 1.8 µM⁻¹ s⁻¹

Nc1ccn([C@@H]2CS[C@H](CO)O2)c(=O)n1 [LAMIVUDINE]
inhibition at 336 h, 10 µM (mitochondrial DNA [26]): < 1% | inhibition at 336 h, 100 µM (mitochondrial DNA [27]): 100% | Activity (HepG2 [28]): 119% | Activity (HepG2 [29]): 0.6% | Activity (HepG2 [30]): 105% | Activity (HepG2 [31]): 416% | inhibition at 336 h, 10 µM (beta-actin DNA [32]): < 1% | inhibition at 336 h, 100 µM (beta-actin DNA [33]): 94.3% | IC50 [6]: 0.78 µM | IC50 [7]: 0.6 µM | IC50 [17]: 0.03 µM | IC50 [8]: 60.5 µM | IC50 [10]: > 60 µM | Ratio IC50 [21]: 77 | Ratio IC50 [23]: >75

Nc1ncnc2c1ncn2[C@H]1CC[C@@H](COP(=O)(O)OP(=O)(O)OP(=O)(O)O)O1 [DDA-TRIPHOSPHATE]
Activity [19]: 5.4 s⁻¹ | Kd [25]: 5.3 µM | Ratio [20]: 1 µM⁻¹ s⁻¹ | Selectivity ratio [34]: 7.5

Cc1cn([C@H]2C=C[C@@H](COP(=O)(O)OP(=O)(O)OP(=O)(O)O)O2)c(=O)[nH]c1=O [STAVUDINE TRIPHOSPHATE]
Selectivity ratio [18]: 2.6 | Activity [19]: 4.3 s⁻¹ | Kd [25]: 2.7 µM | Ratio [20]: 1.6 µM⁻¹ s⁻¹
